Our source for the EC50 and CC50 values is ChEMBL document CHEMBL2016465, “Host-directed Inhibitors of Myxoviruses: Synthesis and in vitro Biochemical Evaluation” (ACS Med Chem Lett, 2011).

Molecules are shown by their SMILES. pEC50: −log10 of the molar value. A value given as a limit tells only on which side of the number the result lay.

In data set [1] the test system is Measles morbillivirus. Briefly: Antiviral activity against Measles virus MVi/Alaska USA/16.00 genotype H2 infected in african green monkey Vero cells assessed as reduction in viral-induced cytopathogenicity. It counts as functional, organism-based. The note with it: MVi/Alaska USA/16.00 genotype H2, Vero. The method, boiled down: (§1)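 Run on actively dividing cells. EC50 from four-parameter variable-slope nonlinear regression, reported as the average of four experiments ± SEM. Highest concentration tested was 75 μM.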

The test system of the next data set is Vero. The data set is described as follows: (§2) Cytotoxicity against african green monkey Vero cells after 24 hrs by MTT assay. The note with it: chlorocebus sabaeus, vero, 24 h. It is filed as cell-based. The method, boiled down: (§3)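 Run on confluent cell monolayers to reflect acute toxicity. CC50 is given as the range of two experiments. Highest concentration tested was 75 μM.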

The subject of data set [2] is Measles morbillivirus. Briefly: Antiviral activity against Measles virus. It counts as functional, organism-based. The method, boiled down: as §1
Data set [3] can be described thus: as §2. It counts as cell-based. The note with it: chlorocebus sabaeus, Vero cells. The gist of the method:
as §3

The subject of data set [4] is Respiratory syncytial virus. The data set is described as follows: Antiviral activity against Respiratory syncytial virus. It is filed as functional, organism-based. As to conditions: human respiratory syncytial virus.
For a further data set, the system named is Human respirovirus 3. The data set is described as follows: Antiviral activity against Human parainfluenza virus 3. It is filed as functional, organism-based.
A further data set concerns Mumps virus. Briefly: Antiviral activity against Mumps virus. It is filed as functional, organism-based. As to conditions: Mumps orthorubulavirus.
Data set [5] deals with unidentified influenza virus. The data set is described as follows: Antiviral activity against Influenza virus. It is filed as functional, organism-based.
In a further data set the test system is Paramyxoviridae. The data set is described as follows: Antiviral activity against Paramyxovirus measured 28 to 36 hrs post infection by cell based virus yield reduction assay. It counts as functional.
Data set [6] relates to Measles morbillivirus. The data set is described as follows: Antiviral activity against Measles virus MVi/Alaska USA/16.00 genotype H2 infected in african green monkey Vero cells measured 28 to 36 hrs post infection by cell based virus yield reduction assay. It counts as functional, organism-based. As to conditions: MVi/Alaska USA/16.00 genotype H2, Vero. The gist of the method: as §1

Take `COc1ccc(-n2c(SC(C)C(=O)Nc3ncc(Cl)cc3Cl)nc3ccccc32)cc1` (stereo not drawn): the pEC50 was 6.46 in the data set with Measles morbillivirus [1] and 6.70 in the data set with Measles morbillivirus [2]. The same compound returned a CC50 in the data set with Vero above 75 µM.
In the data set on Measles morbillivirus [2], `O=C(CSc1nc2ccccc2n1-c1ccccc1)Nc1ncc(Cl)cc1Cl` showed a pEC50 of 6.15.
The compound `Cc1cccc(-n2c(SCC(=O)Nc3ncc(Cl)cc3Cl)nc3ccccc32)c1` gave a pEC50 in the data set on Measles morbillivirus [2] of 5.68.
Regarding `COc1ccc(-n2c(S[C@@H](C)C(=O)Nc3ccc(C)cc3Cl)nc3ccccc32)cc1`, in the data set with Measles morbillivirus [1], the pEC50 was 6.52.
The same measure, in the same setting: the value for `COc1ccc(-n2c(S[C@H](C)C(=O)Nc3ccc(C)cc3Cl)nc3ccccc32)cc1` was 6.70; that for `COc1ccc(Cn2c(NC(C)C(=O)Nc3ccc(C)cc3Cl)nc3ccccc32)cc1` (stereo not drawn) was below 3.82; that for `COc1ccc(-n2c(CCC(=O)Nc3ccc(C)cc3Cl)nc3ccccc32)cc1` was below 3.82.
On to `Cc1ccc(NC(=O)[C@H](C)Oc2nc3ccccc3n2Cc2ccccc2)c(Cl)c1`, for which the pEC50 in the data set on Measles morbillivirus [1] was below 3.82.
In the case of `COc1ccc(-n2c([S+]([O-])C(C)C(=O)Nc3ccc(C)cc3Cl)nc3ccccc32)cc1` (stereo not drawn), the pEC50 in the data set on Measles morbillivirus [1] is 5.89. This compound also gave a CC50 in the data set with Vero above 75 µM.
For `COc1ccc(-n2c(S(=O)(=O)C(C)C(=O)Nc3ccc(C)cc3Cl)nc3ccccc32)cc1` (stereo not drawn), the pEC50 in the data set with Measles morbillivirus [1] is below 3.82.
For `Cc1ccc(NC(=O)C(C)Sc2nc3ccccc3n2Cc2ccccc2)c(Cl)c1` (stereo not drawn), in the data set on Measles morbillivirus [1], the pEC50 is 6.40. This compound had a CC50 in the data set with Vero above 75 µM.
For the compound `COc1ccc(Cn2c(SC(C)C(=O)Nc3ccc(C)cc3Cl)nc3ccccc32)cc1` (stereo not drawn), the pEC50 in the data set with Measles morbillivirus [1] was 6.15. This compound also gave a CC50 in the data set on Vero above 75 µM.
With `COc1ccc(-n2c(SC(C)C(=O)Nc3ncc(C(F)(F)F)cc3Cl)nc3ccccc32)cc1` (racemic), in the data set on Measles morbillivirus [1], the pEC50 was 6.40. Also, in data set [3], the midpoint of cytotoxicity, the CC50 at 24 h, lay at 9.2 µM.
For the compound `CC(Sc1nc2ccccc2n1-c1ccc(F)cc1)C(=O)Nc1ncc(Cl)cc1Cl` (racemic), the pEC50 in the data set on Measles morbillivirus [1] is 7.00. In data set [3], this compound came in with a CC50 at 24 h of 5.9 µM.
Take `CCOc1ccc(-n2c(SC(C)C(=O)Nc3ncc(Cl)cc3Cl)nc3ccccc32)cc1` (racemic): the pEC50 in the data set on Measles morbillivirus [1] is 7.00. In data set [3], this compound displayed a CC50 at 24 h of 18.5 µM.
For `COc1ccc(-n2c(SC(C)C(=O)Nc3nc(C)c(Cl)cc3Cl)nc3ccccc32)cc1` (racemic), the pEC50 with Measles morbillivirus [1] was 6.70. The compound further registered a CC50 at 24 h in [3] of 7.25 µM.
As to `COc1ccc(-n2c(SC(C)C(=O)Nc3ccc(Cl)cn3)nc3ccccc32)cc1` (racemic), the pEC50 in the data set with Measles morbillivirus [1] was below 4.12.
With `COc1ccc(-n2c(SC(C)C(=O)Nc3nc(C)c(Br)cc3Br)nc3ccccc32)cc1` (racemic), in the data set on Measles morbillivirus [1], the pEC50 was 6.30. This compound gave a CC50 at 24 h in data set [3] of 9.7 µM.
For `COc1ccc(-n2c(SC(C)C(=O)Nc3ncc(C)cc3Cl)nc3ccccc32)cc1` (racemic), the pEC50 in the data set with Measles morbillivirus [1] was 7.30. The compound further registered a CC50 at 24 h in [3] of 0.88 µM.
With `CCOc1ccc(-n2c(SC(C)C(=O)Nc3cc(C)cc(C)n3)nc3ccccc32)cc1` (racemic), the pEC50 with Measles morbillivirus [1] is 5.92.
On the same count and under the same terms, to `Cc1nnc(NC(=O)C(C)Sc2nc3ccccc3n2-c2ccc(F)cc2)nc1C` (racemic) belongs 4.76.
For the compound `COc1ccc(-n2c(SC(C)C(=O)Nc3cc(C)nn3C)nc3ccccc32)cc1` (racemic), the pEC50 with Measles morbillivirus [1] was 6.30. Moreover, in the data set with Vero, the CC50 was found to be 75 µM.
With `COc1ccc(-n2c(SC(C)C(=O)Nc3nnc(C)c(C)n3)nc3ccccc32)cc1` (racemic), the pEC50 in the data set on Measles morbillivirus [1] is 5.03.
Same read-out and setting: the value for `COc1ccc(-n2c(SC(C)C(=O)Nc3nc(C)cc(Cl)n3)nc3ccccc32)cc1` (racemic) was below 4.12; that for `COc1ccc(-n2c(SC(C)C(=O)Nc3nc(C)cs3)nc3ccccc32)cc1` (racemic) was 5.55.
Turning to `COc1ccc(-n2c(SC(C)C(=O)Nc3cc(C)no3)nc3ccccc32)cc1` (racemic), the pEC50 in the data set on Measles morbillivirus [1] was 6.40. The CC50 in the data set with Vero is above 75 µM.
For the compound `COc1ccc(-n2c(SC(C)C(=O)Nc3cc(Br)ccc3Br)nc3ccccc32)cc1` (racemic), the negative logarithm of the EC50 (pEC50) in the data set with Measles morbillivirus [1] was 5.85.
Consider `COc1ccc(-n2c(SC(C)C(=O)Nc3ccc(C)cc3Cl)nc3ccccc32)cc1` (racemic), for which the pEC50 in the data set with Measles morbillivirus [1] is 6.70; in [4], 8.00; in the data set on Human respirovirus 3, 8.00; with Mumps virus, 8.00; in data set [5], 8.00; in the data set with Paramyxoviridae it was 8.00. In the data set with Measles morbillivirus [6], this compound gave a pEC50 of 7.52. In the data set on Vero, this compound came in with a CC50 above 75 µM.
